Published values pooled from the literature.
Protocols differ between the studies behind these lines.

Compound	organism	test	test system	conditions	endpoint	result
Cc1ccc2nc(-c3ccc([N+](=O)[O-])cc3)n(Cc3ccccc3Cl)c2c1	Enterococcus faecalis	microbial growth, broth dilution	ATCC29212		MIC	64 µg/mL
CCc1ccc(-n2cc(CN3CCN(C(=O)c4c(C)nc5cc(C)ccn45)CC3)nn2)cc1	Leishmania major	parasite growth, resazurin		72 h, promastigote	IC50	74.6 µM
Cc1ccc2nc(-c3ccc(N(C)C)cc3)[nH]c2c1	Enterococcus faecalis	microbial growth, broth dilution	ATCC29212		MIC	64 µg/mL
C[C@@H]1[C@H](O)[C@@H](C)/C=C/C=C/C=C/C=C/C=C/C=C/C=C/[C@H](O[C@@H]2O[C@H](C)[C@@H](O)[C@H](N)[C@@H]2O)C[C@@H]2O[C@](O)(C[C@@H](O)C[C@@H](O)[C@H](O)CC[C@@H](O)C[C@@H](O)CC(=O)O[C@H]1C)C[C@H](O)[C@H]2C(=O)O	Aspergillus fumigatus	microbial growth	ATCC204305		MIC	1.35 µM
Cc1nc2ccc(Cl)cn2c1C(=O)N1CCN(Cc2cn(-c3ccccc3Cl)nn2)CC1	Leishmania major	parasite growth, resazurin		72 h, promastigote	IC50	91.5 µM
O=C1NN=C(N=Cc2ccc(O)cc2O)C1=NNn1c(-c2ccccc2)nc2ccccc2c1=O	Aspergillus fumigatus	microbial growth, broth dilution			MIC	53.5 µM
C#CCCCCCCCCC=CCC(O)CC(O)CO (stereo not drawn)	Aspergillus fumigatus	microbial growth, resazurin	ATCC204305		IC50	> 8 µg/mL
CC1=NN(CNc2ccc(Cl)cc2)C(=O)C1=NNn1c(-c2ccccc2)nc2ccccc2c1=O	Aspergillus fumigatus	microbial growth, broth dilution			MIC	51.5 µM
CC1(C)OB(CC2c3ccccc3C(=O)N2C2CCCCC2)OC1(C)C (stereo not drawn)	Leishmania major	parasite growth		intracellular, amastigote	IC50	13.2 µM
Cc1ccn2c(C(=O)N3CCN(CCn4cc(-c5ccc(C(C)(C)C)cc5)nn4)CC3)c(C)nc2c1	Leishmania major	parasite growth, resazurin		72 h, promastigote	IC50	15.1 µM
COc1ccc(-c2nc3ccccc3[nH]2)cc1O	Enterococcus faecalis	microbial growth, broth dilution	ATCC29212		MIC	64 µg/mL
CCCCCCCCCCCCCCCCOP(=O)([O-])OCC[N+](C)(C)C	Leishmania major	parasite growth, resazurin		72 h, promastigote	IC50	12.6 µM
Cc1ccc2nc(-c3ccccc3O)[nH]c2c1	Enterococcus faecalis	microbial growth, broth dilution	ATCC29212		MIC	64 µg/mL
CC1(C)S[C@@H]2[C@H](NC(=O)[C@H](N)c3ccccc3)C(=O)N2[C@H]1C(=O)O	Enterococcus faecalis	microbial growth, agar dilution	ATCC33186	26.93 µM	inhibition	100%
Cc1ccn2c(C(=O)N3CCN(Cc4cn(-c5ccc([N+](=O)[O-])cc5)nn4)CC3)c(C)nc2c1	Leishmania major	parasite growth, resazurin		72 h, promastigote	IC50	> 500 µM
Oc1ccc(Br)cc1-c1nc2ccccc2[nH]1	Enterococcus faecalis	microbial growth, broth dilution	ATCC29212		MIC	128 µg/mL
C[C@@H](c1ncncc1F)[C@](O)(Cn1cncn1)c1ccc(F)cc1F	Acanthamoeba griffini	parasite growth, resazurin		7 days	IC50	37.6 µM
CN(C)N1C(=O)c2ccccc2C1CB1OC(C)(C)C(C)(C)O1 (stereo not drawn)	Leishmania major	parasite growth		promastigote	IC50	238 µM
N=C(NCCCCCCNC(=N)NC(=N)Nc1ccc(Cl)cc1)NC(=N)Nc1ccc(Cl)cc1	Acanthamoeba griffini	parasite growth, resazurin		96 h	IC50	7.38 µM
Cc1nc2ccc(Cl)cn2c1C(=O)N1CCN(Cc2cn(-c3ccc([N+](=O)[O-])cc3)nn2)CC1	Leishmania major	parasite growth, resazurin		72 h, promastigote	IC50	> 250 µM
O=C(O)c1cn(C2CC2)c2cc(N3CCNCC3)c(F)cc2c1=O	Enterococcus faecalis	microbial growth, broth dilution	ATCC29212		MIC	8 µg/mL
